Test [1] concerns the target T1, Sterol O-acyltransferase 1 (Homo sapiens, UniProt P35610).
T1 sequence (P35610 whole entry): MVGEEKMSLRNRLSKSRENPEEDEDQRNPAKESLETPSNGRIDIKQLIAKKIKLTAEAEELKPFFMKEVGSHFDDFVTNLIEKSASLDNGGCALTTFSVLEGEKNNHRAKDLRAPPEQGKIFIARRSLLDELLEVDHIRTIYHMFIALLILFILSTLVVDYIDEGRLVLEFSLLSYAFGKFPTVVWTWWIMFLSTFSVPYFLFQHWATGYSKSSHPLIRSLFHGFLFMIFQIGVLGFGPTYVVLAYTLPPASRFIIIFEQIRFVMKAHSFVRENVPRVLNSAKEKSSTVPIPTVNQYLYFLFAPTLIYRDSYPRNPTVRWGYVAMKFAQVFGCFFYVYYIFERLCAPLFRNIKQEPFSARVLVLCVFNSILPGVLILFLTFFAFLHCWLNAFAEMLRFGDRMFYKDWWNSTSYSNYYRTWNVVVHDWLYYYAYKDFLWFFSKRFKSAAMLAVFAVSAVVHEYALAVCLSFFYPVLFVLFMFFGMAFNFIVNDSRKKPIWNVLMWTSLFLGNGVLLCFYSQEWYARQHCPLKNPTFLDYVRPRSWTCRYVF
The test is described as follows: In vitro inhibitory concentration against ACAT derived from smooth muscle cells from thoracic aorta of monkeys. Summed up: (§1)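 Aortic smooth-muscle cells from African green monkey thoracic aorta, grown 48 h in DMEM/10% FCS with LDL from hypercholesterolemic monkeys plus graded compound concentrations (methanol). Albumin-bound [14C]oleate then added for 2.5 h; cells trypsinized, Folch lipid extraction, [14C]cholesteryl esters isolated by TLC and counted by scintillation; IC50 derived.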

In test [2] the target is T1, Sterol O-acyltransferase 1. Kind of test: In vitro inhibitory concentration against acyl coenzyme A:cholesterol acyltransferase derived from smooth muscle cells from thoracic aorta of monkeys. Summed up: as §1
Test [3] concerns the target T2, Sterol O-acyltransferase 1 (Rattus norvegicus, UniProt O70536).
T2 sequence (O70536 whole entry): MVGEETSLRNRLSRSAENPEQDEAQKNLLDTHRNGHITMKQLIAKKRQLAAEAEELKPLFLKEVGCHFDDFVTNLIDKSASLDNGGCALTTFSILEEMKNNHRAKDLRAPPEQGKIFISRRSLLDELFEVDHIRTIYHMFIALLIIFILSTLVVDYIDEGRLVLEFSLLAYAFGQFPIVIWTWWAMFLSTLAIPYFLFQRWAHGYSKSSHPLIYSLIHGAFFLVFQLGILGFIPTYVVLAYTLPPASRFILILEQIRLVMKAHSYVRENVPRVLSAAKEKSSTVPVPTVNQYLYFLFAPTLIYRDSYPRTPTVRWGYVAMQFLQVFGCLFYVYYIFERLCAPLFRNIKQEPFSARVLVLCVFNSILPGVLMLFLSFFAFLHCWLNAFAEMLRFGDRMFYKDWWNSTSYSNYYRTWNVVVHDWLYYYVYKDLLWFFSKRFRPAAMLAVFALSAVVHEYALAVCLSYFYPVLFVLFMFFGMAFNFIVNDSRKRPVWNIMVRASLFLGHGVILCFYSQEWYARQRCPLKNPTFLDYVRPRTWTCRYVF
Kind of test: In vitro inhibitory concentration against […] derived from rat adrenals.

Test [4] deals with T1, Sterol O-acyltransferase 1. The test is described as follows: In vitro inhibitory concentration against […] derived from smooth muscle cells from thoracic aorta of monkeys.

In test [1], `Cc1cc(C)c(NC(=O)N(Cc2ccccc2)Cc2ccccc2)cc1C` had an IC50 of 1.08 µM.
As to `CCCCN(CCCC)C(=O)Nc1ccc(C)c(Cl)c1`, the midpoint of inhibition in test [2], the IC50, lay at 12.8 µM.
The same measure, in the same setting: with `Cc1c(Cl)cccc1NC(=O)N(CCC(C)(C)C)Cc1cccs1` the figure was 6.3 µM.
As to `CCCCN(C(=O)Nc1ccc(C)cc1C)c1ccccc1`, 26.9 µM corresponded to half-maximal inhibition in test [1] (IC50).
Regarding `CC(C)(C)CCN(Cc1cccs1)C(=O)Nc1ccc(F)cc1F`, in test [2], the midpoint of inhibition, the IC50, lay at 17 µM.
On to `CCCCCCCN(Cc1ccco1)C(=O)Nc1cc(C)c(C)cc1C`, for which the IC50 in test [3] is 2.24 µM; in test [4], 0.14 µM.
In the case of `O=C(Nc1cccc(Cl)c1)N(Cc1ccccc1)Cc1ccccc1`, the 50% inhibitory concentration (IC50) in test [2] is 39.9 µM.
On the same count and under the same terms, with `CCCCN(CCCC)C(=O)Nc1cccc(C)c1` the figure was 24 µM; with `CCCCN(Cc1ccccc1)C(=O)Nc1ccc(C)cc1C`, 1.83 µM; with `CCCCN(Cc1ccccc1)C(=O)Nc1c(Cl)cc(Cl)cc1Cl`, 3.62 µM.
Still for that read-out and setting: with `CC(C)(C)CCN(Cc1cccs1)C(=O)Nc1c(Cl)cc(Cl)cc1Cl` the figure was 2.62 µM.

The values are drawn from BindingDB's records for doi:10.1021/jm00130a016 (American Cyanamid, 1989).
